Source: ChEMBL document CHEMBL4396869, “Design and Synthesis of Selective Phosphodiesterase 4D (PDE4D) Allosteric Inhibitors for the Treatment of Fragile X Syndrome and Other Brain Disorders” (J Med Chem, 2019)

Assays:
[1] = Drug level in human hepatocytes treated with 2-(4-((2-(3-Chlorophenyl)-6-ethylpyrimidin-4-yl)methyl)phenyl)acetamide assessed as metabolite formation measured after 4 hrs by LC-UV/MS/MS analysis; assay type: ADME, cell-based, Hepatocyte
Outline: (§1)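 Metabolite identification: cryopreserved hepatocytes from male Wistar rat or human, 0.5×10^6 cells/mL in suspension, incubated 4 h at 37 °C; incubation medium analysed by LC-UV/MS/MS.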

[2] = Drug level in Wistar rat hepatocytes treated with 2-(4-((2-(3-Chlorophenyl)-6-ethylpyrimidin-4-yl)methyl)phenyl)acetamide assessed as metabolite formation measured after 4 hrs by LC-UV/MS/MS analysis; assay type: ADME, cell-based, Hepatocyte; outline: as §1

CCc1cc(Cc2ccc(CC(=O)O)cc2)nc(-c2cccc(Cl)c2)n1
Drug metabolism [1]: Metabolite_Detected
Drug metabolism [2]: Metabolite_Detected
